These results are taken from PMC3985758 (ACS Chemical Biology, 2014).

The test system of one series is MCF7 cells. Particulars: cited from earlier work.
For series [1] the following is noted: known aggregators; not among compounds measured by DLS here; cited from earlier work.
The next series deals with MDA-MB-231 cells. The series can be described thus: Concentration-response proliferation assay. The class given is cell-based. A digest of the protocol: (§1)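 Cells seeded at 10,000 cells/cm2 and left to adhere overnight, then dosed in RPMI 1640 with 10% charcoal-stripped FBS. Colloidal formulation: DMSO stock diluted 1000-fold into medium (0.1% DMSO). Monomeric formulation: stock diluted 10-fold in DMSO, then into medium giving 1% DMSO and 0.025% v/v polysorbate 80. Vehicle controls made the same way. Medium refreshed every 12 h over 72 h; cells washed; proliferation by MTS or DAPI nuclei counts, relative to untreated.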

Another series has as its system MCF7. The series can be described thus: Concentration-response proliferation assay, colloidal vs monomeric formulation. The class given is cell-based. A digest of the protocol: as §1
The test system of another series is BT474. The series is described as above. Type of series: cell-based. A digest of the protocol:
as §1

Series [2] concerns T47D ductal carcinoma cell line. Described as above. Type of series: cell-based. Put shortly:
as §1

As to `O=c1c(-c2ccc(O)cc2)coc2cc(O)cc(O)c12` [Genistein], the “concentration of maximum activity of bell-shaped curve” value in the series with MCF7 cells is 50 µM.
On to `CNC(=O)c1cc(Oc2ccc(NC(=O)Nc3ccc(Cl)c(C(F)(F)F)c3)cc2)ccn1` [Sorafenib, sorafenib], for which the “CAC (critical aggregation concentration)” value in series [1] was 3.5 µM. The “inhibition of cell proliferation” value with MDA-MB-231 cells (10 μM, colloidal formulation (0.1% DMSO, no UP 80), 72 h) is reported as “almost entirely eliminated”. Further, the inhibition at 10 µM with MDA-MB-231 cells (Homo sapiens, MDA-MB-231, 72 h, read-out: inhibition of proliferation) is around 90%. For the same compound, the “concentration at which loss of activity is observed” value with MDA-MB-231 cells (colloidal formulation, MDA-MB-231) is at least 10 µM.
As for `C[C@]12CC[C@@H]3c4ccc(O)cc4C[C@@H](CCCCCCCCC[S+]([O-])CCCC(F)(F)C(F)(F)F)[C@H]3[C@@H]1CC[C@@H]2O` (stereo partly drawn) [Fulvestrant], the “concentration at which loss of activity is observed” value in the series with MCF7 and with BT474 was at least 1 µM each time.
As for `C[C@@H](Oc1cc(-c2cnn(C3CCNCC3)c2)cnc1N)c1c(Cl)ccc(F)c1Cl` [Crizotinib, crizotinib], the “CAC (critical aggregation concentration)” value in series [1] was 19.3 µM. Moreover, the “concentration at which antiproliferative activity is lost” value in series [2] is 10 µM.
